Experimental data as given in ChEMBL document CHEMBL4350992, “Identification of Diketopiperazine-Containing 2-Anilinobenzamides as Potent Sirtuin 2 (SIRT2)-Selective Inhibitors Targeting the "Selectivity Pocket", Substrate-Binding Site, and NAD+-Binding Site” (J Med Chem, 2019).
Calls of active or inactive are those of the source. No cut-off for these calls is given here.

Columns and labels:
[1] = biological target: T1, NAD-dependent protein deacetylase sirtuin-1 (Homo sapiens) (UniProt Q96EB6); test: Inhibition of human N-terminal His-tagged SIRT1 expressed in Escherichia coli at 50 uM using p53 (Arg-His-Lys-Lys(Ac)) (379 to 382 residues) as substrate incubated for 3 hrs measured up to 30 mins by fluorescence assay relative to control
T1 sequence (whole entry): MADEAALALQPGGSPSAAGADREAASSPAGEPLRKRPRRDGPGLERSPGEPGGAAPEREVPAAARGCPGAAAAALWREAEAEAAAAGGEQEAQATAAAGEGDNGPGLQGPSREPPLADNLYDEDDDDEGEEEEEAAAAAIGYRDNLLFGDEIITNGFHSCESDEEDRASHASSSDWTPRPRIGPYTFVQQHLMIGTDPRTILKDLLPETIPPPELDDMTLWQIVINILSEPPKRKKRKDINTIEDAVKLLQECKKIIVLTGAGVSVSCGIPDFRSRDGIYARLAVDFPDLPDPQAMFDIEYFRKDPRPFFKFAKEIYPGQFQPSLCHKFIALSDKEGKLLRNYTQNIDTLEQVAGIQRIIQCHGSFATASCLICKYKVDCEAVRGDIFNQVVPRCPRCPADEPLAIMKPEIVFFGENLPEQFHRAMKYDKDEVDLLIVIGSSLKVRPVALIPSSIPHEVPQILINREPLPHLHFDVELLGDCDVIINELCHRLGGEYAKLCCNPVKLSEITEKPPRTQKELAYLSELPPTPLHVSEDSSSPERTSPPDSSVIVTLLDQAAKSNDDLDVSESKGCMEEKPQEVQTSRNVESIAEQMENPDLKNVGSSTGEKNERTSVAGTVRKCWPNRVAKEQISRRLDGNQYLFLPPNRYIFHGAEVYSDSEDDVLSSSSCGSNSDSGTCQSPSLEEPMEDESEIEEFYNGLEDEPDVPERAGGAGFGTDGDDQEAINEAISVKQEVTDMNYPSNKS

[2] = biological target: T2, NAD-dependent protein deacetylase sirtuin-2 (Homo sapiens) (UniProt Q8IXJ6); test: Inhibition of human N-terminal His-tagged SIRT2 expressed in Escherichia coli at 10 uM using p53 (Gln-Pro-Lys-Lys(Ac)) (317 to 320 residues) as substrate incubated for 3 hrs measured up to 30 mins by fluorescence assay relative to control
T2 sequence (whole entry): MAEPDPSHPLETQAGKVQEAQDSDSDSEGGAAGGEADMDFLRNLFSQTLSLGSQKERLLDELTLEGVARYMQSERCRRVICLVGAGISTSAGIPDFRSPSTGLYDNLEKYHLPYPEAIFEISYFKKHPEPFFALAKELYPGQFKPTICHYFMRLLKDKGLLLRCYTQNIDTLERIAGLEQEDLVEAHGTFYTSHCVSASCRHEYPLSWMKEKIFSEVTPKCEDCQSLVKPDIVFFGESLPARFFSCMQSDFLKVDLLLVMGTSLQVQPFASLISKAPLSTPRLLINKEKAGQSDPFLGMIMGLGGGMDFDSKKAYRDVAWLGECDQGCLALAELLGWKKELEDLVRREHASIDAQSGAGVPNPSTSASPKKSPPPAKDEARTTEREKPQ

[3] = biological target: T2, NAD-dependent protein deacetylase sirtuin-2 (Homo sapiens); test: Inhibition of human N-terminal His-tagged SIRT2 expressed in Escherichia coli at 1 uM using p53 (Gln-Pro-Lys-Lys(Ac)) (317 to 320 residues) as substrate incubated for 3 hrs measured up to 30 mins by fluorescence assay relative to control
[4] = biological target: T1, NAD-dependent protein deacetylase sirtuin-1 (Homo sapiens); test: Inhibition of human N-terminal His-tagged SIRT1 expressed in Escherichia coli at 100 uM using p53 (Arg-His-Lys-Lys(Ac)) (379 to 382 residues) as substrate incubated for 3 hrs measured up to 30 mins by fluorescence assay relative to control
[5] = biological target: T3, NAD-dependent protein deacetylase sirtuin-2 (Homo sapiens, UniProt Q8IXJ6); test: Inhibition of human N-terminal His-tagged SIRT2 expressed in Escherichia coli using p53 (Gln-Pro-Lys-Lys(Ac)) (317 to 320 residues) as substrate incubated for 3 hrs measured up to 30 mins by fluorescence assay
T3 sequence (Q8IXJ6 whole entry): T2 sequence (whole entry)

[6] = biological target: T4, NAD-dependent protein deacetylase sirtuin-3, mitochondrial (Homo sapiens) (UniProt Q9NTG7); test: Inhibition of human N-terminal His-tagged SIRT3 (102 to 399 residues) expressed in Escherichia coli at 100 uM using p53 (Gln-Pro-Lys-Lys(Ac)) (317 to 320 residues) as substrate incubated for 3 hrs measured up to 30 mins by fluorescence assay relative to control
T4 sequence (whole entry): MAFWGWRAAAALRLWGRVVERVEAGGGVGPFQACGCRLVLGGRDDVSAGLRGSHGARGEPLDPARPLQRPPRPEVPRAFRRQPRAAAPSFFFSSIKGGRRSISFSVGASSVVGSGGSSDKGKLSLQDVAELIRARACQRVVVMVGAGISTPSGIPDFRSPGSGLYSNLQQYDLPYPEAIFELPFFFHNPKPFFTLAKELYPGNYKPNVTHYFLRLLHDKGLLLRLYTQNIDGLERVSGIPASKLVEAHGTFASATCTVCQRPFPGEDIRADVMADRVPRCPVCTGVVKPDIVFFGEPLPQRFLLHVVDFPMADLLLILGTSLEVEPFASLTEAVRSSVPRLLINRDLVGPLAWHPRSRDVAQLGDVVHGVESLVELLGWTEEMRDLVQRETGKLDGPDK

[7] = biological target: NAD-dependent protein deacylase sirtuin-5, mitochondrial (Homo sapiens) (UniProt Q9NXA8); test: Inhibition of human N-terminal His-tagged SIRT5 (37 to 310 residues) expressed in Escherichia coli at 100 uM using flour de lys succinyl as substrate incubated for 3 hrs measured up to 30 mins by fluorescence assay relative to control
Sequence of NAD-dependent protein deacylase sirtuin-5, mitochondrial (Homo sapiens) (Q9NXA8 37-310 limits assumed): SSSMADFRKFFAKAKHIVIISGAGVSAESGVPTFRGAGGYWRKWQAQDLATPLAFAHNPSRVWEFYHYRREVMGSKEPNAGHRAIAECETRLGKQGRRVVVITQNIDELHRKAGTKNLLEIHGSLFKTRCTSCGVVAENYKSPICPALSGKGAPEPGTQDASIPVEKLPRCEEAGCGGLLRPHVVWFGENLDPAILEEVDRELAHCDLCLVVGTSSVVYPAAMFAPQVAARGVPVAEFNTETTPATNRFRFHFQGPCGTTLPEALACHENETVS

[8] = biological target: T3, NAD-dependent protein deacetylase sirtuin-2; test: Inhibition of human N-terminal His-tagged SIRT2 expressed in Escherichia coli using p53 (Gln-Pro-Lys-Lys(Ac)) (317 to 320 residues) as substrate incubated for 3 hrs measured up to 30 mins in presence of NAD+ by fluorescence-based Michaelis-Menten plot analysis; details: in the assay text read “incubated for 45 mins” for “incubated for 3 hrs”
Procedure, shortened: (§1)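 The Fluor de Lys SIRT2 assay was run with reaction time shortened to 45 min. The acetylated substrate concentration was varied at saturating NAD⁺. Inhibitor was tested at 0, 0.1, 0.4, 0.6 and 1 µM, or at 0, 0.02, 0.06, 0.1 and 0.4 µM. Ki was derived from Michaelis–Menten and Lineweaver–Burk plots.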

[9] = biological target: T2, NAD-dependent protein deacetylase sirtuin-2 (Homo sapiens); test: Competitive inhibition of human N-terminal His-tagged SIRT2 expressed in Escherichia coli up to uM using varying levels of p53 (Gln-Pro-Lys-Lys(Ac)) (317 to 320 residues) as substrate incubated for 3 hrs measured up to 30 mins in presence of NAD+ by Lineweaver-burk plot analysis; details: in the assay text read “incubated for 45 mins” for “incubated for 3 hrs”; procedure, shortened: as §1
MCF7 [10] = test: Growth inhibition of human MCF7 cells at 30 uM measured after 72 hrs by AlamarBlue assay relative to control; format: functional; details: MCF7, 72 h, read-out: GI
Procedure, shortened: (§2)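 MCF-7 cells in DMEM with 10% FBS were seeded at 1×10³ cells/well. After 24 h at 37°C, 5% CO₂, compound in medium was added at varying concentrations for 72 h. AlamarBlue was then added for 3 h and fluorescence read (ex 540/em 590 nm). Percent growth was calculated from the readings, and GI50 from the dose response. Three independent determinations.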

N2a [11] = test: Induction of neurite outgrowth in mouse Neuro2a cells at 0.2 to 2 uM measured after 24 to 48 hrs by microscopic analysis; format: functional, cell-based
Procedure, shortened: (§3)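 N2a cells were plated at 1×10⁴ cells/mL in DMEM with 10% FBS, then switched to DMEM with 2% FBS for differentiation. Compound was added for 24 or 48 h and morphology scored by microscopy. A cell counted as differentiated if it had ≥1 neurite longer than twice the soma diameter; ≥100 cells were counted per condition. Triplicate experiments, mean ± SD, one-way ANOVA with Dunnett's test.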

[12] = biological target: T4, NAD-dependent protein deacetylase sirtuin-3, mitochondrial (Homo sapiens); test: Inhibition of human N-terminal His-tagged SIRT3 (102 to 399 residues) expressed in Escherichia coli at 50 uM using p53 (Gln-Pro-Lys-Lys(Ac)) (317 to 320 residues) as substrate incubated for 3 hrs measured up to 30 mins by fluorescence assay relative to control
[13] = Solubility of the compound in buffer/DMSO at 100 uM; format: physicochemical
[14] = biological target: T5, NAD-dependent protein deacetylase sirtuin-1 (Homo sapiens, UniProt Q96EB6); test: Inhibition of human N-terminal His-tagged SIRT1 expressed in Escherichia coli using p53 (Arg-His-Lys-Lys(Ac)) (379 to 382 residues) as substrate incubated for 3 hrs measured up to 30 mins by fluorescence assay
T5 sequence (Q96EB6 whole entry): T1 sequence (whole entry)

[15] = biological target: Histone deacetylase (Homo sapiens) (UniProt Q13547+O15379+Q9UBN7+Q92769+Q9UQL6+Q8WUI4+Q9BY41+Q96DB2+P56524+Q9UKV0+Q969S8); test: Inhibition of HDAC in human HeLa cell nuclear extract at 2.5 to 100 uM using fluor de lys as substrate by fluorescence assay; format: cell-free
[16] = biological target: Lysine-specific demethylase 5A (Homo sapiens) (UniProt P29375); test: Inhibition of human C-terminal FLAG-tagged KDM5A (1 to 1090 residues) expressed in baculovirus infected Sf9 insect cells at 2.5 to 100 uM using H3(1-21)K4(Me3)-GGK(Biotin)/2-OG as substrate measured after 1 hr by Alphalisa assay
Sequence of Lysine-specific demethylase 5A (Homo sapiens) (P29375 whole entry, the tested form may be a part): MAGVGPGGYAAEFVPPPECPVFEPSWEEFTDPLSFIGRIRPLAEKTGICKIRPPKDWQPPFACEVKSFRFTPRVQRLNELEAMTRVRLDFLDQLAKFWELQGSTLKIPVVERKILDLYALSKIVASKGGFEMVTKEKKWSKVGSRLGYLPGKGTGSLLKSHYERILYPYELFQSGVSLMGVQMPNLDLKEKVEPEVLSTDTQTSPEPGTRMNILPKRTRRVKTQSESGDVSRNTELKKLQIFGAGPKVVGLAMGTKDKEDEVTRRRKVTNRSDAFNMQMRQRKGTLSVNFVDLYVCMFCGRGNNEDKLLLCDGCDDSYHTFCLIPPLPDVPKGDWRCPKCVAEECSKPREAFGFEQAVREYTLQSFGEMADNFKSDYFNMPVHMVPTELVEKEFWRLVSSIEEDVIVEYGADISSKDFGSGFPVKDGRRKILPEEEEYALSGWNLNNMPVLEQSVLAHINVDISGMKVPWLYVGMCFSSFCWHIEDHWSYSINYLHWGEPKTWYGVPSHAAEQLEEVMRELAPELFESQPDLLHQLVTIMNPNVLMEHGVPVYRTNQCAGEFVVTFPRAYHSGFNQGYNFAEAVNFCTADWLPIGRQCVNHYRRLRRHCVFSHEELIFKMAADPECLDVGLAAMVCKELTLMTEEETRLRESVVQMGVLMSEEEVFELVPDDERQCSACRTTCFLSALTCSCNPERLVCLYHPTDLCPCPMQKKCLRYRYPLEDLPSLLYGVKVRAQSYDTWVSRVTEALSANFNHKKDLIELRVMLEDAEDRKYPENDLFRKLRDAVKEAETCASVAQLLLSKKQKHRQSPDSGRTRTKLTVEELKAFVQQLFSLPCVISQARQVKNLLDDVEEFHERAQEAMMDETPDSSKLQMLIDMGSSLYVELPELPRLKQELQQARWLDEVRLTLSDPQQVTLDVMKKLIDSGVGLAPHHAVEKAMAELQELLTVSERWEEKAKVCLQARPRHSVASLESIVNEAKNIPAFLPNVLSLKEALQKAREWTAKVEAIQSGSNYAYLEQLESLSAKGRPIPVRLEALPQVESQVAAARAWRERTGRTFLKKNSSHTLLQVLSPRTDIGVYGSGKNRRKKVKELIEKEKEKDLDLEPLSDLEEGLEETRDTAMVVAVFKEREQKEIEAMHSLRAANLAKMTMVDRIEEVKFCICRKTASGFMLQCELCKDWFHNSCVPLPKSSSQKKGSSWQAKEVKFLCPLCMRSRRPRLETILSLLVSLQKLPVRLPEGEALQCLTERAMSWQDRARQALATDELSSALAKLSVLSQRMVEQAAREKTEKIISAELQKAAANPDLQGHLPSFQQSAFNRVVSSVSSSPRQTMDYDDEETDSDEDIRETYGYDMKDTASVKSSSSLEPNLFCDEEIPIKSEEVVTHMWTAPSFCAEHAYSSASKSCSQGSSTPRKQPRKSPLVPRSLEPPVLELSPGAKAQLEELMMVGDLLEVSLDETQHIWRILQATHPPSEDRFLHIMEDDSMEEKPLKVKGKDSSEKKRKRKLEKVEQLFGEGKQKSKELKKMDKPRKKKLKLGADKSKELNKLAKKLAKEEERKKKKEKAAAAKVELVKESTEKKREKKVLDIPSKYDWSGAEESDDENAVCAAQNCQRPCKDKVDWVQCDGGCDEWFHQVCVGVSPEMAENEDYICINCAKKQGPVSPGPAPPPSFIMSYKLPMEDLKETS

[17] = biological target: T2, NAD-dependent protein deacetylase sirtuin-2 (Homo sapiens); test: Binding affinity to recombinant human full-length N-terminal His-tagged SIRT2 expressed in baculovirus infected Sf9 insect cells assessed as ADP ribose-compound complex formation measured after 5 mins in presence of NAD+ by MALDI-TOF analysis
Procedure, shortened: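 Recombinant SIRT2 at 1.9 µM, 500 µM NAD⁺ and 1 mM compound were reacted for 5 min at 37°C in 40 mM sodium phosphate pH 7.0 with 240 mM NaCl, 120 mM imidazole, 0.2 mM DTT, 20% glycerol and 2% DMSO. Controls lacked compound, NAD⁺ or enzyme. Mixtures were diluted, desalted on C18 tips and analysed by MALDI-TOF in reflectron negative-ion mode with α-cyano-4-hydroxycinnamic acid matrix.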

MCF7 [18] = test: Growth inhibition of human MCF7 cells measured after 72 hrs by AlamarBlue assay; format: functional; procedure, shortened: as §2
N2a [19] = test: Induction of neurite outgrowth in mouse Neuro2a cells assessed as differentiated cells at 2 uM measured after 24 hrs by microscopic analysis (reference value: 2.53 +/- 0.76%); format: functional; procedure, shortened: as §3
N2a [20] = test: Induction of neurite outgrowth in mouse Neuro2a cells assessed as differentiated cells at 2 uM measured after 48 hrs by microscopic analysis (reference value: 4.18 +/- 1.67%); format: functional; procedure, shortened: as §3

inhibition [1] [%]	inhibition [2] [%]	inhibition [3] [%]	inhibition [4] [%]	IC50 [5] [µM]	inhibition [6] [%]	inhibition [7] [%]	Ki [8] [µM]	inhibition [9]	Compound	inhibition of growth at 30 µM (MCF7 [10]) [%]	other results
9	92	59	13	0.6	17	2	0.47	Active	O=C(CNC(=O)c1ccccc1Nc1cccc(OCCc2ccccc2)c1)NCCCC[C@@H]1NC(=O)CNC1=O	40	Activity (N2a [11]): inactive
16	93	47	28	1.18	80	16	–	–	Cc1cc(C)nc(SCC(=O)Nc2cccc(Nc3ccccc3C(N)=O)c2)n1	–	inhibition [12]: 63%
–	–	–	51	–	61	6	–	–	C[C@H](NC(=O)[C@H](CCCCNC(=O)CNC(=O)c1ccccc1Nc1cccc(OCCc2ccccc2)c1)NC(=O)OCc1ccccc1)C(N)=O	–	solubility [13]: Insoluble
41	–	73	–	0.31	–	0	0.068	Active	O=C1CNC(=O)[C@H](CCCCNC(=S)CNC(=O)c2ccccc2Nc2cccc(OCCc3ccccc3)c2)N1	96	IC50 [14]: 77.4 µM; inhibition [15]: inactive; inhibition [16]: inactive; Activity [17]: Active; growth inhibition (GI) (MCF7 [18]): Dose-dependent effect; GI50 (MCF7 [18]; MCF7, 72 h): 11.5 µM; Activity (N2a [19]): 4.54%; Activity (N2a [20]): 12.27%
